Compound activity from PubChem.
CRFBP-R2 agonist: CRF-BP/CRF-R2 complex agonism; HEK293 CRF-R2/CRF-BP, calcium dye fluorescence (FLIPR); percent of saturating CRF peptide response; AID 588473; activation, % at 13.2 µM; 350,000 tested, 0.46% active;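 active = activation of at least 50%, plus an integration ratio under a set limit after plate pattern correction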
TRPN1 ag: activates the zebrafish TRPN1 channel. activation, % at 3 µM. HEK293 zebrafish TRPN1-YFP, Fluo-8 calcium fluorescence; 100% = response to 87 µM carbachol. 220,000 tested, 0.18% active. AID 1424;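 active = activation above its plate's cutoff, the mean activation of test wells on that plate plus 3 SD, cut at about 19% in these data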
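Assay system: Zebrafish TRPN1-YFP in HEK293 cells | Incubation: Dye loading 1 h at 37 °C, then 30 min room temperature | Measured by: Kinetic Fluo-8 fluorescence, ex 470-495, em 515-575 nm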
GPR7 antag: blocks human GPR7 receptor signaling; 290,000 tested, 1.1% active; inhibition, % at 4.4 µM; GPR7-expressing cells, fluorescence antagonist assay; in the data active = inhibition above about 16%, passing the limit was not always enough;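 also: cells stimulated with the agonist NPW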
Target sequence (P48145 whole entry, looked up): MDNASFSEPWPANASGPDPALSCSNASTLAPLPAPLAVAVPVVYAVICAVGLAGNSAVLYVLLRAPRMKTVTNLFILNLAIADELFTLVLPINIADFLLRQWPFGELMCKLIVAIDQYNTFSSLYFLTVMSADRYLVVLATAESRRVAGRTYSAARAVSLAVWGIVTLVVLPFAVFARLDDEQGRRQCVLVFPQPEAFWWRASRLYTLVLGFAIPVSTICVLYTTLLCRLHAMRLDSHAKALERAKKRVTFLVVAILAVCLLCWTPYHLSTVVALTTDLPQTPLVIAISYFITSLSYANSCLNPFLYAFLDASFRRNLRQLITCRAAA
CRFR2-BP antag: blocks CRF-induced signaling of the CRF-BP/CRF-R2 complex. inhibition, % at 11.8 µM. HEK293 CRF-R2/CRF-BP, CRF-induced calcium fluorescence. 350,000 tested, 0.59% active;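 active = inhibition of the ligand-induced calcium signal above about 50% at the single tested concentration, limit read from the data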
TRPML3 agonist: agonists of human TRPML3 channel; Q8TDD5; HEK293 TRPML3-YFP, Fluo-8 calcium fluorescence; 100% = the carbachol control signal; activation, % at 3 µM; 220,000 tested, 0.29% active; AID 1448;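 active = activation above its plate's cutoff, the mean activation of the plate's test wells plus 3 SD, cut at about 12% in these data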
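Test system: TRPML3-YFP stable HEK293 cells. Doses: single point at 3 µM. Incubation: dye loading 1 h 37 °C then 30 min ambient, 125 s read. Signal: Fluo-8 calcium dye fluorescence, ex 470-495, em 515-575 nm. Measure: percent activation from peak-to-basal fluorescence ratio, scaled between DMSO and carbachol.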
Of the large screens only hits and unclear results are named; the others gave an inactive call. Rows were chosen to be rich in hits. Some 2% of all compounds tested hit in one or more screens of this group.

Cn1ncc(Br)c1C(=O)NC1CCCCCC1	none (no result: TRPN1 ag, TRPML3 agonist)
CCc1ccc(NC(=O)Cn2nc(C(=O)O)c3ccccc3c2=O)cc1	CRFR2-BP antag 58 (no result: TRPN1 ag, TRPML3 agonist)
CCC(C)NCCCOc1ccc(Cl)cc1C(C)(C)C (configuration not stated)	none
COc1cccc(C2CC(c3ccccc3Cl)n3nc(N)nc3N2)c1 (configuration not stated)	none
Cc1ccc(Nc2cc(C)nc(NCc3ccccc3)n2)cc1	none
CC(C)CN(C(=O)C1CCC1)c1c(N)n(Cc2ccccc2)c(=O)[nH]c1=O	none (no result: TRPN1 ag, GPR7 antag, TRPML3 agonist)
CC1=CC(C)(C)N(C(=O)CNC2CCCCC2)c2cc(C)ccc21	GPR7 antag 23
CN(C)c1ccc(/C=C/c2ccc3ccccc3n2)cc1	CRFBP-R2 agonist 90
Fc1ccc(C2=CC(c3ccc(Br)o3)n3ncnc3N2)cc1 (configuration not stated)	CRFBP-R2 agonist 192.4
Cc1nn2c(N)c(-c3ccccc3)cnc2c1-c1ccc(Cl)cc1	CRFR2-BP antag 54 (no result: TRPN1 ag, TRPML3 agonist)
CCOC(=O)C1=C(COC(=O)c2ccccc2OC(F)F)NC(=O)NC1C (configuration not stated)	none (no result: TRPN1 ag, GPR7 antag, TRPML3 agonist)
Cc1ccc(S(=O)(=O)NCc2ccccc2)cc1C(=O)N1CCN(S(=O)(=O)c2ccccc2F)CC1	none (no result: TRPN1 ag, GPR7 antag, TRPML3 agonist)
COC(=O)CCN(c1ccccc1)S(=O)(=O)c1cc(-c2cc(C)no2)ccc1OC	none (no result: TRPN1 ag, TRPML3 agonist)
O=c1[nH]n2c(=O)c3c([nH]c2c1N=Nc1cccc(Cl)c1)CCCC3	CRFR2-BP antag 67
COc1cc(CCC(=O)NNC(=O)c2ccc(Cl)cc2)cc(OC)c1OC	none (no result: TRPN1 ag, TRPML3 agonist)
Cn1c(N)c(C(=O)COC(=O)Cc2ccsc2)c(=O)n(C)c1=O	GPR7 antag 20
CCN1C(=O)[C@H]2[C@H]3CN=C(SCc4ccccc4)N3[C@@](CC)(C(=O)OC)[C@H]2C1=O	none (no result: TRPN1 ag, GPR7 antag, TRPML3 agonist)
CCOC(=O)c1ccc(NC(=O)c2cccc3c2C(=O)N(CC2CCCO2)C3)cc1 (configuration not stated)	CRFBP-R2 agonist 82, CRFR2-BP antag 60 (no result: TRPN1 ag, TRPML3 agonist)
Cc1ccc(-c2nc(=S)c3c(n2Cc2ccco2)CC(C)(C)OC3)cc1	GPR7 antag 17.5
COc1ccc(C(=O)NC(=S)NNC(=O)[C@H]2C[C@@H]2c2ccccc2)cc1OC	none
CCCc1cc(C(=O)Nc2cccc(Cl)c2)no1	none
CSC1=NSC2=NC(=O)/C(=C/c3coc4ccccc4c3=O)C(=N)N12	CRFBP-R2 agonist 313.1, TRPN1 ag 36.2
CC1=[N+]([O-])C(C)(C)N(O)C1(C)C	CRFBP-R2 agonist 152
O=C1CCc2cc(S(=O)(=O)N3CCC(C(=O)NC4CCCCCCC4)CC3)ccc2N1	CRFR2-BP antag 68
COc1ccc(CN(CCC(c2ccccc2)c2ccc(OC(C)C)cc2)C(=O)CCl)cc1OC (configuration not stated)	CRFR2-BP antag 53
CCC1(c2ccc(F)cc2)NC(=O)N(CC(=O)N2CCc3ccccc32)C1=O (configuration not stated)	CRFBP-R2 agonist 53 (no result: TRPN1 ag, GPR7 antag, TRPML3 agonist)
CCOCc1nc(N)nc(N)c1-c1cccc(Cl)c1	none (no result: TRPN1 ag, GPR7 antag, TRPML3 agonist)
COC(=O)[C@]1(C)N[C@H](CN(C)S(=O)(=O)c2ccc(F)cc2)[C@@H]2C(=O)N(C)C(=O)[C@@H]21	none (no result: TRPN1 ag, GPR7 antag, TRPML3 agonist)
Cc1ccc(NS(=O)(=O)c2ccccc2)c(NS(=O)(=O)c2ccccc2)c1	none (no result: TRPN1 ag, GPR7 antag, TRPML3 agonist)
CN(C)/C=C/C(=O)c1ccc(Oc2ccccc2)cc1	none
Cc1nc2ccccc2n1CC(=O)OCC(=O)N1CCC(C)CC1	none (no result: TRPN1 ag, GPR7 antag, TRPML3 agonist)
CCOc1ccccc1NC(=O)CNC(=O)Cc1ccccc1	CRFR2-BP antag 52
N#C/C(=C(/O)COC(=O)c1ccccc1O)c1nc2ccccc2s1	CRFBP-R2 agonist 79
O=C(Cc1ccc(NC(=O)C2CCN(C(=O)C3CCCCC3)CC2)cc1)Nc1ccc(C(=O)N2CCOCC2)cc1	none (no result: TRPN1 ag, GPR7 antag, TRPML3 agonist)
Cc1nn(C)c(C(=O)NC(=S)Nc2ccccc2Br)c1Cl	CRFBP-R2 agonist 93 (no result: TRPN1 ag, TRPML3 agonist)
C[C@H](CO)N1C[C@H](C)[C@@H](CN(C)CC2CCCCC2)Oc2ccc(NC(=O)Cn3cnnn3)cc2C1=O	none (no result: TRPN1 ag, GPR7 antag, TRPML3 agonist)
NC(=O)c1ccc(SCC(=O)OCC(=O)NCc2ccco2)c([N+](=O)[O-])c1	none (no result: TRPN1 ag, GPR7 antag, TRPML3 agonist)
O=C(N/N=C/c1c(O)ccc2ccccc12)c1cccnc1	none (no result: TRPN1 ag, TRPML3 agonist)
Cc1sc(NC(=O)C2CCCCC2C(=O)O)c(C(N)=O)c1-c1ccc(C(C)(C)C)cc1 (configuration not stated)	CRFBP-R2 agonist 104
C(=C\c1ccc2ccccc2n1)/c1ccccc1	none
O=C(COc1ccc(S(=O)(=O)NC2CCCCC2)cc1Cl)NCc1cccnc1	CRFR2-BP antag 80
CCOc1ccc(/C=N/OCC(=O)NC(c2ccccc2)c2ccccc2)cc1	CRFBP-R2 agonist 54
CCN(C[C@H]1N[C@@](C)(C(=O)OC)[C@H]2C(=O)N(Cc3ccccc3)C(=O)[C@@H]12)C(=O)C1CCCCC1	none (no result: TRPN1 ag, GPR7 antag, TRPML3 agonist)
CCOC(=O)N1CCN(C(=O)c2c[nH]c3ccc(S(=O)(=O)N(C)c4cccc(C)c4)cc3c2=O)CC1	CRFBP-R2 agonist 82 (no result: TRPN1 ag, TRPML3 agonist)
CCN(C(=O)COC(=O)Cc1cccc2ccccc12)C1CCS(=O)(=O)C1 (configuration not stated)	CRFR2-BP antag 122 (no result: TRPN1 ag, GPR7 antag, TRPML3 agonist)
O=C(O)CCNC(=O)OCC1c2ccccc2-c2ccccc21	CRFR2-BP antag 59.7 (no result: TRPN1 ag, TRPML3 agonist)
CC1(c2ccccc2)CC(C)(C)N2C(=O)/C(=C3\SC(=S)NC3=O)c3cccc1c32 (configuration not stated)	CRFR2-BP antag 54
O=C1CSC(c2ccccc2F)N1c1cc(Cl)ccc1O (configuration not stated)	CRFR2-BP antag 53
Cn1c(N)c(C(=O)COC(=O)CNC(=O)c2ccccc2Cl)c(=O)n(C)c1=O	none (no result: TRPN1 ag, GPR7 antag, TRPML3 agonist)
COc1ccc(C[C@H](N)C(=O)N[C@H]2[C@@H](O)[C@H](n3cnc4c(N(C)C)ncnc43)O[C@@H]2CO)cc1	none (no result: TRPN1 ag, GPR7 antag, TRPML3 agonist)
COc1ccccc1C(=O)NCCC(=O)N1CCN(c2ccccc2O)CC1	CRFR2-BP antag 71 (no result: TRPN1 ag, GPR7 antag, TRPML3 agonist)
CCN(CC)CC(=O)NC12CC3CC(CC(C3)C1)C2	none
COc1ccc2nc(C)cc(NCc3ccc(F)cc3)c2c1	CRFBP-R2 agonist 73 (no result: TRPN1 ag, TRPML3 agonist)
O=C(Nc1ccc(Br)cc1Cl)c1ccc2c(=O)n3c(nc2c1)CCC3	CRFBP-R2 agonist 101 (no result: TRPN1 ag, GPR7 antag, TRPML3 agonist)
CC1=CC(C)(C)N(C(=O)CCl)c2cc(C)ccc21	none
COc1ccc(C(=O)COC(=O)c2cccnc2SC)cc1	CRFR2-BP antag 78
O=c1c2cc(Br)ccc2nc(-c2ccc(Cl)cc2)n1O	CRFBP-R2 agonist 73 (no result: TRPN1 ag, TRPML3 agonist)
CC1(C)C2CCC1(CS(=O)(=O)Nc1ccc(S(=O)(=O)N3CCCC3)cc1)C(=O)C2 (configuration not stated)	GPR7 antag 19
CS(=O)(=O)c1nc(-c2ccc(Br)cc2)cc(-c2ccccc2)c1C#N	none
Cc1ccc(C#CC[N+]2(CC#Cc3ccc(C)cc3)CCCCC2)cc1	GPR7 antag 19.5
OCCCc1nc2n(n1)C(c1cccs1)C=C(c1ccc(Br)cc1)N2 (configuration not stated)	none (no result: CRFBP-R2 agonist, CRFR2-BP antag)
CC(C)c1nc2c(c(=O)c3ccccc3n2C)c(=O)n1CCc1ccccc1	CRFBP-R2 agonist 72.1, TRPN1 ag 20.9
CS(=O)(=O)C1=NN2C(=N)/C(=C\c3ccc(OC(=O)c4ccco4)cc3)C(=O)N=C2S1	none (no result: TRPN1 ag, TRPML3 agonist)
